Source: PubChem
A selection follows.
Apaf1 activ – activators of human Apaf-1 apoptosome, primary screen, biochemical, DEVD-Rh110 fluorescence, uHTS. Apoptotic protease-activating factor 1 (Homo sapiens), O14727. Apaf-1 apoptosome caspase-3 activation; active compounds read low. activity change, negative = activation, % at 20 µM. hit rate 0.31% among 330,000. AID 489031, 2010;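 active = activity change at or below -40% at 20 µM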
Target sequence (O14727 whole entry, looked up): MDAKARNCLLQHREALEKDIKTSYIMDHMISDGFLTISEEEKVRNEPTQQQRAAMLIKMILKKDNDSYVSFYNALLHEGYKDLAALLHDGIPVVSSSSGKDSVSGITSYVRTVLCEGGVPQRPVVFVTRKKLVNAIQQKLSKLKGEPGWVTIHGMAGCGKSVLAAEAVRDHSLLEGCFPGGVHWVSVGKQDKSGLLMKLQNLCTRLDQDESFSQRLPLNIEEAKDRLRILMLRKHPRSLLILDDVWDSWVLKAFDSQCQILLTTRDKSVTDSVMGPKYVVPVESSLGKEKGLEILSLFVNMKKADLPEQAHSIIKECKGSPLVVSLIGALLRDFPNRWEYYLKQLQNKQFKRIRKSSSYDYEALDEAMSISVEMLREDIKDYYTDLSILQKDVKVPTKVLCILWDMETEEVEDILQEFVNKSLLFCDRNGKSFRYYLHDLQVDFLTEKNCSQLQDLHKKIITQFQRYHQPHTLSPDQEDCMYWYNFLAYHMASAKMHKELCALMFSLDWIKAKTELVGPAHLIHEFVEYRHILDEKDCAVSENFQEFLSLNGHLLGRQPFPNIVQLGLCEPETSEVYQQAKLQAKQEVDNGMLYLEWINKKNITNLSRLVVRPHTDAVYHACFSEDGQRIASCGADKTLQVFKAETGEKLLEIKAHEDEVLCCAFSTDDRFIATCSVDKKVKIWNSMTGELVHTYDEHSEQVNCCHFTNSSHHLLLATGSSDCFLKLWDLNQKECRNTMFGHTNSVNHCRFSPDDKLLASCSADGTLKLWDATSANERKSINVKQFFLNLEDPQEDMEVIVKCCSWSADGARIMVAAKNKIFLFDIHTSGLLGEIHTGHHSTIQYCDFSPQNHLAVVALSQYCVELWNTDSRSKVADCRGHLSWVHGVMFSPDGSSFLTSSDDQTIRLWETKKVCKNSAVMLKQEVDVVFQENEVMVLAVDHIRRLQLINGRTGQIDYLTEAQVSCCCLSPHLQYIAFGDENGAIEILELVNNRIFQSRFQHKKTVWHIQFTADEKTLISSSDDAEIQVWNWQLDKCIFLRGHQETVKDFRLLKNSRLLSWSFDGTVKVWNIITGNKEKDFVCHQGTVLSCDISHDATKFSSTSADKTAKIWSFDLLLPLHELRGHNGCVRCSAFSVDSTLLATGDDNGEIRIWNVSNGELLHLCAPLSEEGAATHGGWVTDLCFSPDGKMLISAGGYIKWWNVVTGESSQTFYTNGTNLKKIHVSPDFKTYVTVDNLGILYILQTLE
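Material: reconstituted apoptosome of Apaf-1, cytochrome c, caspase-9, procaspase-3; times: 30 min preincubation, 50 min reaction, room temperature; measured by: fluorescence, 540 nm emission, 480 nm excitation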
Rh110 act interf – Rh110 fluorescence interference by putative Apaf-1 activators, confirmation, artefact control for Apaf-1 activator project, biochemical, 20 µM. shares compounds with Apaf1 activ. quenched caspase reaction, Ex480/Em540. fluorescence interference (activity change), % at 20 µM, hits read low. 980 tested, under 10 active. AID 504616, 2011;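 active = mean activity change at or below -40% when tested at 20 µM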
Apaf-1 act conf – Apaf-1 activators, single-dose retest, confirmation, biochemical, fluorescence, DEVD-Rh110, 20 µM; AID 504617, 2011; shares compounds with Apaf1 activ; hit rate 5% among 980; reconstituted apoptosome caspase-3 activity; active compounds read low; activity change, negative = activation, % at 20 µM;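 active = mean activity change at or below -40%, meaning activation of 40% or more, at 20 µM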
Numbers stand for hits.

How did CC(=O)c1ccc2c(c1)c(C#N)c1ccccc1[n+]2[O-] do in these assays?
Apaf1 activ: inactive

What do the screens show for `CC1=NN(c2ccc(Cl)cc2)C(=O)C1C(c1ccccc1O)c1c(C)[nH]n(-c2ccc(Cl)cc2)c1=O` (stereo not drawn)?
Apaf1 activ: inactive

How did COc1cccc(-c2cn3nc4c(nc3n2)CCCC4)c1 do in these assays?
Apaf1 activ: inactive

Results for COC(CNC(=O)c1ccc2c3c(onc13)-c1ccccc1C2=O)OC ?
Apaf1 activ: inactive

How did O=C(CCn1c2c(c3ccccc31)CCCC2)NNC(=O)c1ccc([N+](=O)[O-])cc1 do in these assays?
Apaf1 activ: inactive

Results for COc1ccc(C2C(C(=O)c3ccco3)=C(O)C(=O)N2CCCn2ccnc2)c(OC)c1 (stereo not drawn) ?
Apaf1 activ: inactive

How did COC(=O)CCC(=O)OC1(C)C(=O)C2=CN(C(CO)CO)C(c3ccc(OC)cc3)=CC2=C(Br)C1=O (stereo not drawn) do in these assays?
Apaf1 activ: inactive

What do the screens show for `COC(=O)c1ccc(N2CC3CNC(=O)C2(C(=O)OC)N3C)cc1` (stereo not drawn)?
Apaf1 activ: inactive

What do the screens show for `COc1ccc(C(CNC(=O)c2cc3c(s2)CCC(C)C3)N2CCCC2)cc1` (stereo not drawn)?
Apaf1 activ: inactive

What do the screens show for `CCC(CO)Oc1cc(NCc2ccncc2)c2ncn(C(C)C)c2c1` (stereo not drawn)?
Apaf1 activ: inactive

Results for O=C(COc1ccccc1)NCC(=O)NC1CCCCC1 ?
Apaf1 activ: -40; Rh110 act interf: inactive; Apaf-1 act conf: inactive

What do the screens show for `CCOc1ccc2oc(C(=O)N(C)CC(=O)Nc3ccc(OCC)c(OCC)c3)c(C)c2c1`?
Apaf1 activ: -55; Rh110 act interf: inactive; Apaf-1 act conf: inactive

How did CC(=O)Nc1cccc(NC(=S)Nc2cccc3ccccc23)c1 do in these assays?
Apaf1 activ: inactive

How did COc1cccc(OCC(O)CN2CCN(c3ccccc3)CC2)c1 (stereo not drawn) do in these assays?
Apaf1 activ: inactive

Results for COc1ccc(CCNC(=O)CSc2nnc(-c3ccco3)c(-c3ccco3)n2)cc1OC ?
Apaf1 activ: inactive

What do the screens show for `Cn1c(SCC(=O)Nc2ccc3nc(SCC(=O)N4CCCC4)sc3c2)nnc1-c1ccccc1`?
Apaf1 activ: inactive

How did COCCN1C=C2C(=O)C(C)(OC(=O)CCC(=O)OC)C(=O)C=C2C=C1C1CC1 (stereo not drawn) do in these assays?
Apaf1 activ: inactive

Results for C#CCOCCOCCOCCNc1nc(N2CCN(C(=O)CCCCCCCCCCNC(=O)[C@H](CCCCN)n3cc(CCO)nn3)CC2)nc(N2CCN(C(=O)CCCCCCCCCCNC(=O)[C@@H]([C@H](C)O)n3cc(C)nn3)CC2)n1 ?
Apaf1 activ: inactive

How did Cc1c(CCOC(=O)CC23CC4CC(CC(C4)C2)C3)sc[n+]1CC(=O)c1ccc(Br)cc1 do in these assays?
Apaf1 activ: inactive

Results for COc1ccc(C(CNC(=O)c2cccc(NS(=O)(=O)c3ccc(Br)cc3)c2)N(C)C)cc1 (stereo not drawn) ?
Apaf1 activ: -143; Rh110 act interf: inactive; Apaf-1 act conf: inactive

How did O=C(O)c1ccc(N2C(=O)/C(=C/c3ccc(-c4ccc([N+](=O)[O-])cc4)o3)C=C2c2ccccc2)cc1 do in these assays?
Apaf1 activ: inactive

How did CN(CCO)c1nc(N)c2c(N)nc3c(c2c1C#N)CC(=O)N3Cc1cccs1 do in these assays?
Apaf1 activ: inactive

How did O=C(Nc1nnc(S(=O)(=O)N2CCOCC2)s1)c1ccccc1Br do in these assays?
Apaf1 activ: -95; Rh110 act interf: inactive; Apaf-1 act conf: inactive

How did CNC[C@@H]1Oc2ccc(NS(=O)(=O)c3ccc(Cl)cc3)cc2C(=O)N([C@H](C)CO)C[C@@H]1C do in these assays?
Apaf1 activ: inactive

How did O=C(CN(Cc1cccs1)C(=O)CNS(=O)(=O)c1ccc(Cl)cc1)NCC1CCCO1 (stereo not drawn) do in these assays?
Apaf1 activ: -292; Rh110 act interf: inactive; Apaf-1 act conf: inactive

What do the screens show for `CCOc1ccc(NC(=O)CN(C)C(=O)c2ccccc2OCc2cccc(C)c2)cc1OCC`?
Apaf1 activ: inactive

What do the screens show for `COc1ccc2oc(C)c(C(=O)Cn3ccnc3)c2c1`?
Apaf1 activ: -246; Rh110 act interf: inactive; Apaf-1 act conf: inactive

How did CCCCn1c(NC(C)=O)c(C#N)c2nc3ccccc3nc21 do in these assays?
Apaf1 activ: inactive

What do the screens show for `O=C1C(=O)N(c2nccs2)C(c2ccccc2F)/C1=C(\O)c1ccc2c(c1)OCCO2` (stereo not drawn)?
Apaf1 activ: -40; Rh110 act interf: inactive; Apaf-1 act conf: inactive

How did COc1ccc(NS(=O)(=O)c2cccc(C(=O)N/N=C/c3cn(-c4ccccc4)nc3-c3ccc(OC)cc3)c2)cc1 do in these assays?
Apaf1 activ: -45

Results for C/C(=C\C(=S)Nc1ccccc1)Nc1cccc2ccccc12 ?
Apaf1 activ: inactive

How did CCN1CCN(CCCNC(=O)c2ccc(/C=C3/Oc4ccccc4N(Cc4cccc(C)c4)C3=O)cc2)CC1 do in these assays?
Apaf1 activ: inactive

Results for CN(CCCN1c2ccccc2CCc2ccccc21)CC(=O)c1ccc(Cl)cc1 ?
Apaf1 activ: inactive

What do the screens show for `COc1ccccc1N1CCN(Cc2nc(-c3ccc(F)cc3)oc2C)CC1`?
Apaf1 activ: -236; Rh110 act interf: inactive; Apaf-1 act conf: inactive

Results for COc1ccccc1-c1sc2ccccc2c1-c1ccc(OCCN2CCCCC2)cc1 ?
Apaf1 activ: inactive

How did CC(=O)Nc1c(S(=O)(=O)c2ccccc2)c2nc3ccccc3nc2n1Cc1ccccc1 do in these assays?
Apaf1 activ: inactive

What do the screens show for `CCn1c2ccccc2c2nnc(SCC(=O)c3c(N)n(C)c(=O)n(C)c3=O)nc21`?
Apaf1 activ: inactive

What do the screens show for `CC1=[N+](C)c2ccc3ccccc3c2C1(C)C`?
Apaf1 activ: inactive

What do the screens show for `O=C(Nc1ccc(-c2cccc(F)c2)cc1)C1CCCN(Cc2ccccn2)C1` (stereo not drawn)?
Apaf1 activ: inactive

Results for COc1ccc(CCn2c(N)c(C#N)c3nc4ccccc4nc32)cc1OC ?
Apaf1 activ: inactive

What do the screens show for `OCCC1CN(Cc2ccc3ncccc3c2)CCN1Cc1ccccc1` (stereo not drawn)?
Apaf1 activ: -247; Rh110 act interf: inactive; Apaf-1 act conf: inactive

How did CC(C)(C)c1cc(C(=O)N2CCN(c3ncccn3)CC2)ccn1 do in these assays?
Apaf1 activ: -50; Rh110 act interf: inactive; Apaf-1 act conf: inactive

Results for O=S(=O)(Nc1ccc(O)c2ccccc12)c1cccs1 ?
Apaf1 activ: inactive

Results for Cc1ccc(C(=O)NC(=S)NNC(=O)c2cccc([N+](=O)[O-])c2)cc1 ?
Apaf1 activ: -116; Rh110 act interf: inactive; Apaf-1 act conf: inactive
